The source of these data is ChEMBL document CHEMBL1142465, “Novel potent inhibitors of A. thaliana cytokinin oxidase/dehydrogenase” (Bioorg Med Chem, 2008).

The structures appear in SMILES notation.

The target of one series is T1, Histidine kinase 3 (Arabidopsis thaliana, UniProt Q9C5U1).
T1 sequence (Q9C5U1 whole entry): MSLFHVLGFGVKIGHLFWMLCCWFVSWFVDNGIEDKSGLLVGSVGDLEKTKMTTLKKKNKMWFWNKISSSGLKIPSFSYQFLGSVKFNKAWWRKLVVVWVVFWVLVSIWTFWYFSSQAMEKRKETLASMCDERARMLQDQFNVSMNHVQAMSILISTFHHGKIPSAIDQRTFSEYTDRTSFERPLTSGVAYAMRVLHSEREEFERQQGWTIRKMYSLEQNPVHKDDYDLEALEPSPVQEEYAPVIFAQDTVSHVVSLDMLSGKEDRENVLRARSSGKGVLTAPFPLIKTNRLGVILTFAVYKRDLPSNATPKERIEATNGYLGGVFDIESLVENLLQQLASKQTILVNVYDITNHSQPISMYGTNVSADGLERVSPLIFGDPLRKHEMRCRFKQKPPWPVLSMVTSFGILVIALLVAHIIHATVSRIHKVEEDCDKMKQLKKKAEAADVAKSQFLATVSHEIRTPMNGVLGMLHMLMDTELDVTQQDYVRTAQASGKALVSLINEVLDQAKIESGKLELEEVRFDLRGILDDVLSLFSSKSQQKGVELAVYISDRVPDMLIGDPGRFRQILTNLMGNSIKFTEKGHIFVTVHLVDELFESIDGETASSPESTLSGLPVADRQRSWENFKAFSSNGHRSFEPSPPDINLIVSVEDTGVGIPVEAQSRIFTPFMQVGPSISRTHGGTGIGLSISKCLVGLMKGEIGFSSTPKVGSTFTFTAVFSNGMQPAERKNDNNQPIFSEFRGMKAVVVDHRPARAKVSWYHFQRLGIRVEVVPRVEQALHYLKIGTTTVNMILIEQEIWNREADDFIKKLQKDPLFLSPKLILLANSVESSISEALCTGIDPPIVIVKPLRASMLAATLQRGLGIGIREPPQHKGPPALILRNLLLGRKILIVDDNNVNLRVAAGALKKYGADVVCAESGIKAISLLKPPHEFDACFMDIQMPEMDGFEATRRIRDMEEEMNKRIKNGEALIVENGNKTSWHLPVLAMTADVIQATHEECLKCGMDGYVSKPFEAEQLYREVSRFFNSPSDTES
As to the kind of experiment: Activation of Arabidopsis thaliana AHK3 receptor expressed in Escherichia coli KMI001 by beta-galactosidase activity.
Conditions: not given
Take `c1ccc(Nc2ncnc3[nH]cnc23)cc1`: the EC50 was over 50 µM.

For `COc1ccccc1Nc1nc(Cl)nc2[nH]cnc12`, the response was half-maximal at 33 µM (EC50).

Turning to `Clc1cccc(Nc2nc(Cl)nc3[nH]cnc23)c1`, the EC50 was 10.7 µM.

Consider `Fc1ccc(Nc2nc(Cl)nc3[nH]cnc23)cc1`, for which a half-maximal response (EC50) required 50 µM.

On to `Clc1nc(Nc2ccccc2)c2nc[nH]c2n1`, for which the EC50 is over 50 µM.

For the next series, the target named is T2, Cytokinin dehydrogenase 2 (Arabidopsis thaliana, UniProt Q9FUJ3).
T2 sequence (Q9FUJ3 whole entry): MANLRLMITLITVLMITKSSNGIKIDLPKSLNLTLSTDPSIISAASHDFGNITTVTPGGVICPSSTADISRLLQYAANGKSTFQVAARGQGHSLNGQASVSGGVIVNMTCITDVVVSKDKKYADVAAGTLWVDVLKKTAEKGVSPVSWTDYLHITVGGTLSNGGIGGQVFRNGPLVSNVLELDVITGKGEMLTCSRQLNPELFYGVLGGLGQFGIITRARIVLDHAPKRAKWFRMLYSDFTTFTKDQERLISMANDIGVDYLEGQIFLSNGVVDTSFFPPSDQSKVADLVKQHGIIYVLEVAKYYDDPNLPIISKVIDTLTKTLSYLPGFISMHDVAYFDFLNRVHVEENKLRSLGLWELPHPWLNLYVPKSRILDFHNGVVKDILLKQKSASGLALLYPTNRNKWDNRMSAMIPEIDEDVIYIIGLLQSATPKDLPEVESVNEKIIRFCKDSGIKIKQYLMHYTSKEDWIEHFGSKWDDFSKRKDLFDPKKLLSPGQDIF
As to the kind of experiment: Inhibition of sArabidopsis thaliana CKX2 expressed in Saccharomyces cerevisiae 23344c ura-.
Conditions: not given
Compound `COc1ccccc1Nc1nc(Cl)nc2[nH]cnc12` registered an IC50 of over 100 µM.

In the case of `COc1cccc(Nc2nc(N)nc3[nH]cnc23)c1`, the IC50 is 27 µM.

As for `Clc1cccc(Nc2nc(Cl)nc3[nH]cnc23)c1`, the IC50 was determined as 3.9 µM.

Turning to `COc1cccc(Nc2nc([N+](=O)[O-])nc3[nH]cnc23)c1`, the IC50 came to 14 µM.

As to `COc1cccc(Nc2nc(SC)nc3[nH]cnc23)c1`, the IC50 was over 100 µM.

In the case of `Fc1ccc(Nc2nc(Cl)nc3[nH]cnc23)cc1`, the IC50 was found to be 50 µM.

Turning to `COc1cccc(Nc2nc(Cl)nc3c2ncn3C(C)C)c1`, the IC50 is over 100 µM.

In turn, `COc1ccc(Nc2nc(Cl)nc3[nH]cnc23)cc1` displayed an IC50 of over 100 µM.

Compound `Clc1nc(Nc2ccccc2)c2nc[nH]c2n1` registered an IC50 of 80 µM.

As to `COc1cccc(Nc2nc(Cl)nc3c2ncn3C)c1`, the IC50 came to 61 µM.

In a further series the test system is Nicotiana tabacum. Put plainly: Cytokinin-like effect in tobacco assessed as stimulation of callus growth at 100 umol/L relative to 6-benzylaminopurine. Type of series: functional.
Conditions: not given
A digest of the protocol:
(§1)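 Cytokinin-dependent tobacco callus growth in 6-well plates, 3 mL MS medium per well, otherwise per published protocol. Compounds from DMSO stocks diluted into medium, final DMSO ≤0.2%. Five replicates per concentration, whole test repeated at least three times. Activity expressed relative to BAP set at 100 (reference 10^-6 M BAP) at the optimal concentration.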
On to `c1ccc(Nc2ncnc3[nH]cnc23)cc1`, for which the Activity stood at 47%.

Take `COc1cccc(Nc2nc([N+](=O)[O-])nc3[nH]cnc23)c1`: the Activity was 35.5%.

The next series deals with Nicotiana tabacum. As to the kind of experiment: Cytokinin-like effect in tobacco assessed as stimulation of callus growth at 10 umol/L relative to 6-benzylaminopurine. The class given is functional. As to conditions: at 10 µM.
As for `COc1ccccc1Nc1nc(Cl)nc2[nH]cnc12`, the Activity was 100%.

As to `COc1cccc(Nc2nc(N)nc3[nH]cnc23)c1`, the Activity is on record as 71%.

For `Clc1cccc(Nc2nc(Cl)nc3[nH]cnc23)c1`, the Activity amounted to 95%.

Take `COc1cccc(Nc2nc(SC)nc3[nH]cnc23)c1`: the Activity is given as 91%.

For the compound `COc1cccc(Nc2nc(Cl)nc3c2ncn3C(C)C)c1`, the Activity was determined as 38%.

Take `COc1ccc(Nc2nc(Cl)nc3[nH]cnc23)cc1`: the Activity is reported as 76%.

Take `COc1cccc(Nc2nc(Cl)nc3c2ncn3C)c1`: the Activity is reported as 76%.

Another series concerns Nicotiana tabacum. Put plainly: Cytokinin-like effect in tobacco assessed as stimulation of callus growth at 1 umol/L relative to 6-benzylaminopurine. Type of series: functional.
Conditions: not given
Summed up: as §1
With `Fc1ccc(Nc2nc(Cl)nc3[nH]cnc23)cc1`, the Activity amounted to 99%.

Take `Clc1nc(Nc2ccccc2)c2nc[nH]c2n1`: the Activity was 103%.

Another series has as its system Amaranthus. As to the kind of experiment: Cytokinin-like effect in Amaranthus cotyledons assessed as dark induction of betacyanin synthesis at 100 umol/L relative to 6-benzylaminopurine. Type of series: functional. The note with it: at 100 µM.
Consider `c1ccc(Nc2ncnc3[nH]cnc23)cc1`, for which the Activity came out at 52%.

Take `COc1ccccc1Nc1nc(Cl)nc2[nH]cnc12`: the Activity was 63%.

On to `COc1cccc(Nc2nc(N)nc3[nH]cnc23)c1`, for which the Activity came out at 116%.

On to `COc1cccc(Nc2nc([N+](=O)[O-])nc3[nH]cnc23)c1`, for which the Activity is 43%.

With `COc1cccc(Nc2nc(SC)nc3[nH]cnc23)c1`, the Activity is given as 101%.

As to `Fc1ccc(Nc2nc(Cl)nc3[nH]cnc23)cc1`, the Activity came to 92%.

For the compound `COc1cccc(Nc2nc(Cl)nc3c2ncn3C(C)C)c1`, the Activity is on record as 44%.

`COc1ccc(Nc2nc(Cl)nc3[nH]cnc23)cc1`: the Activity came to 60%.

Take `Clc1nc(Nc2ccccc2)c2nc[nH]c2n1`: the Activity amounted to 139%.

Turning to `COc1cccc(Nc2nc(Cl)nc3c2ncn3C)c1`, the Activity amounted to 69%.

A further series concerns Amaranthus. Put plainly: Cytokinin-like effect in Amaranthus cotyledons assessed as dark induction of betacyanin synthesis at 10 umol/L relative to 6-benzylaminopurine. The class given is functional.
Conditions: not given
A digest of the protocol: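 Dark induction of betacyanin synthesis in Amaranthus cotyledons, per previously published protocol. Compounds from DMSO stocks diluted into medium, final DMSO ≤0.2%. Five replicates per concentration, whole test repeated at least three times. Relative activity taken at the optimal concentration against BAP set at 100 (reference 10^-5 M BAP).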
Take `Clc1cccc(Nc2nc(Cl)nc3[nH]cnc23)c1`: the Activity was determined as 119%.

A further series has as its system Triticum aestivum. Put plainly: Cytokinin-like effect in wheat assessed as retention of chlorophyll in excised leaves at 100 umol/L by senescence assay relative to 6-benzylaminopurine. Type of series: functional. The note with it: at 100 µM.
In the case of `c1ccc(Nc2ncnc3[nH]cnc23)cc1`, the Activity is given as 14%.

Turning to `COc1ccccc1Nc1nc(Cl)nc2[nH]cnc12`, the Activity is reported as 29%.

Turning to `COc1cccc(Nc2nc(N)nc3[nH]cnc23)c1`, the Activity is given as 16%.

`Clc1cccc(Nc2nc(Cl)nc3[nH]cnc23)c1`: the Activity is 11.5%.

As for `COc1cccc(Nc2nc([N+](=O)[O-])nc3[nH]cnc23)c1`, the Activity is recorded as 15%.

As for `COc1cccc(Nc2nc(SC)nc3[nH]cnc23)c1`, the Activity amounted to 2%.

For `Fc1ccc(Nc2nc(Cl)nc3[nH]cnc23)cc1`, the Activity is listed as 5%.

For the compound `COc1cccc(Nc2nc(Cl)nc3c2ncn3C(C)C)c1`, the Activity is on record as 5%.

Take `COc1ccc(Nc2nc(Cl)nc3[nH]cnc23)cc1`: the Activity was determined as 19%.

For the compound `Clc1nc(Nc2ccccc2)c2nc[nH]c2n1`, the Activity was found to be 23%.

`COc1cccc(Nc2nc(Cl)nc3c2ncn3C)c1`: the Activity was determined as 30%.

Another series has as its system Nicotiana tabacum. As to the kind of experiment: Toxicity in tobacco assessed as inhibition of callus growth at 100 uM. The note with it: in vivo. Summed up: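 Tobacco callus growth dose-response up to 100 µM in 6-well plates with 3 mL MS medium per well. Compounds from DMSO stocks diluted into medium, final DMSO ≤0.2%. Five replicates per concentration. Readings compared against a control treatment with no cytokinin.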
For the compound `Fc1ccc(Nc2nc(Cl)nc3[nH]cnc23)cc1`, the Activity entry was “Non-toxic”.
